Bioassay records deposited in PubChem by several laboratories.
DAGLB inh: blocks human DAGLB lipase activity; Q8NCG7; HEK293T DAGLB membrane lysate, EnzChek fluorogenic substrate; inhibition, % at 5.17 µM; 340,000 tested, 0.059% active; AID 504411; in the data active means inhibition above about 34%
APJ ag: activates the human apelin receptor APJ; P35414; CHO-K1 APJ PathHunter beta-arrestin, luminescence; 0% DMSO wells, 100% apelin; activation, % at 20 µM; 330,000 tested, 0.11% active; AID 2520;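 active means activation more than six SD over the plate average, tested at 20 µM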
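Material: engineered CHO-K1 APJ arrestin reporter cells; amount: 1000 CHO-K1 reporter cells seeded per well; incubation: compound stimulation 90 min at 25 °C, detection 60 min; signal: luminescent beta-gal fragment complementation, chemiluminescent substrate; read-out basis: APJ agonist activity; controls: DMSO-only wells as negative, 10 nM Apelin-13 as positive control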
CXCR6 block: CXCR6 (human) receptor inhibition; inhibition, % at 20 µM; 360,000 tested, 0.36% active; CHO-K1 PathHunter CXCR6 beta-arrestin, luminescence; in the data active means inhibition above about 34%, passing the limit was not always enough;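 further: antagonist mode with CXCL16 agonist at 10 nM final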
Target sequence (O00574 whole entry, looked up): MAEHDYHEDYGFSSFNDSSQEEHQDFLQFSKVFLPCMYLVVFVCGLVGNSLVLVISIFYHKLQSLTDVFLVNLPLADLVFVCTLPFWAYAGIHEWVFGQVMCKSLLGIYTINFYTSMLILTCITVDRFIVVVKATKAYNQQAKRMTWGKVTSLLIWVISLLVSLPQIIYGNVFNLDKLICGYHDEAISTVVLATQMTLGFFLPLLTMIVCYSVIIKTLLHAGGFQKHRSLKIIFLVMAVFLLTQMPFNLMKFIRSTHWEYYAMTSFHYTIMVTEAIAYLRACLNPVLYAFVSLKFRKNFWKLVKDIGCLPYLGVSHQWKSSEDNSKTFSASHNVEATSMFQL
CCR6 antag: CCR6 (human) receptor antagonism; inhibition, % at 20 µM; 340,000 tested, 0.49% active; P51684; CHO-K1 CCR6 PathHunter beta-arrestin, luminescence, CCL20-stimulated;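 active means compounds whose inhibition of the agonist-driven luminescence signal at 20 µM reaches about 50%, limit read from the data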;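 further: cells stimulated with CCL20 at 14 nM final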
Target sequence (P51684 whole entry, looked up): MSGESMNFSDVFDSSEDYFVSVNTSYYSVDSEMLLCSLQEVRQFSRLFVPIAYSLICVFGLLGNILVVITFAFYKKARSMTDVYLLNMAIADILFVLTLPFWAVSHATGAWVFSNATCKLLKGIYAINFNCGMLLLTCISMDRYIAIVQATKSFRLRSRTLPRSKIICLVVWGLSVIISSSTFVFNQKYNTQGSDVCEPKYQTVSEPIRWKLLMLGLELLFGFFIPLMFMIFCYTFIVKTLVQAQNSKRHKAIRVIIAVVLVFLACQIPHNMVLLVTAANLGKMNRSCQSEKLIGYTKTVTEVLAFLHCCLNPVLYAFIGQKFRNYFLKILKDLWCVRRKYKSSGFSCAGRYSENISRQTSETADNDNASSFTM
iPSC survival up: hiPSC single-cell survival enhancement; ATPlite luminescence; 100% = ROCK inhibitor wells, 0% = DMSO; survival enhancement, % at 20 µM; 360,000 tested, 0.044% active; AID 602274; in the data active means survival enhancement above about 18%;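 further: cells exposed to compounds for 16 hours before the ATP read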
APJ antag: APJ receptor antagonism; inhibition, % at 20 µM; CHO-K1 APJ beta-arrestin complementation, luminescence; 330,000 tested, 0.32% active;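 active means inhibition above about 40% at 20 µM, limit read from the data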;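 further: cells challenged with 10 nM apelin-13 agonist together with compound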
APJ ag conf: confirmation of human APJ apelin receptor agonists; activation, % at 20 µM; CHO-K1 APJ PathHunter beta-arrestin, luminescence; 310 tested, 10% active; shares compounds with APJ ag; AID 2764;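 active means activation above 40%, taking the highest of four retests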
Of the large screens only hits and unclear results are named; the others gave an inactive call (follow-up assays come after a bar, where shown). Most compounds without a hit are left out; they make up all but 0.86% or so of the library.

COC(=O)c1ccc(NC(=S)NC(=O)c2cc(-c3ccccc3)nc3ccccc23)cc1	CCR6 antag 53
CC(C)C1C(=O)N(Cc2cn(CCC3OCCO3)nn2)CCS(=O)(=O)N1Cc1ccc(-c2ccc(F)cc2Cl)cc1 (stereo not drawn)	none (no result: DAGLB inh, APJ ag, CCR6 antag, APJ antag)
CCOc1ccc(NC(=O)CN(C)S(=O)(=O)c2cccs2)cc1	CXCR6 block 49.0
CC(=O)Nc1cccc(C(=O)OCC(=O)N2CCC(c3ccccc3)=N2)c1	none
Cc1ccc(C(=O)Nc2c(-c3ccc(Cl)cc3)[nH][nH]c2=O)cc1	none (no result: DAGLB inh, APJ ag, CCR6 antag, APJ antag)
CC1=C(C(=O)OCc2ccccc2)C(c2cccc(F)c2)NC(=O)N1 (stereo not drawn)	APJ ag 18.6 | APJ ag conf inactive
COc1cccc2c1Oc1ncccc1N(C(=O)CCC(=O)NCc1ccccc1F)C2	none
CCCOc1ccc(C(=O)N/N=C/c2c[nH]c3ccc(Br)cc23)cc1	none
C=CCn1c(SCC(=O)N2CCN(c3ccccc3)CC2)nc2c([nH]c3ccccc32)c1=O	APJ ag 65.2 | APJ ag conf inactive
COc1ccc(OC)c2c1C(=O)C(Cl)=C(Cl)C2=O	CXCR6 block 102, CCR6 antag 105
COc1ccc(/C=N/N2C(=O)CSC2=S)cc1	none
COc1ccc(NC(=O)/C(C#N)=C/c2ccc(Sc3nncn3C)c([N+](=O)[O-])c2)cc1	APJ ag 18.0 | APJ ag conf inactive
CC(C)NC(=O)c1cc(C2CCCCN2C(=O)c2cc(C(C)(C)C)nn2C)on1 (stereo not drawn)	none (no result: DAGLB inh, APJ ag, CCR6 antag, APJ antag)
CC1=NOC(=O)/C1=C\c1ccc(-c2cccc(Cl)c2)o1	APJ ag 15.1, CXCR6 block 95.8 (no result: CCR6 antag) | APJ ag conf inactive
CCCCN(C(=O)c1cccc2c(=O)c(C)c(-c3ccccc3)oc12)c1ccccc1	none (no result: APJ ag, APJ antag)
CCOC(=O)C1(Cc2ccc(OC)cc2)CCN(C(=O)CCc2cnccn2)CC1	none
CN(C)CCCN(C(=O)CCc1ccccc1)c1nc2ccc(F)cc2s1	none
O=C(N/N=C/c1cn(-c2ccccc2)nc1-c1cccs1)c1ccncc1	CCR6 antag 53
O=C(O)c1cc(C(=O)C2CCCCC2)c[nH]1	none
CC(=O)c1cccc(NC(=S)NC(=O)c2cncc(Br)c2)c1	CCR6 antag 56
O=C(NC(Nc1nc2ccc([N+](=O)[O-])cc2s1)(C(F)(F)F)C(F)(F)F)c1ccccc1Cl	CCR6 antag 56.4
N/C(=N\OS(=O)(=O)c1ccc2ccccc2c1)c1ccncc1	APJ ag 27.7 | APJ ag conf 67.5
Cc1cc2c(NCc3ccccc3)ncnc2s1	none
COc1cc(NC(=O)CN(C)S(=O)(=O)c2cccs2)cc(OC)c1	none
COc1ccc(S(=O)(=O)N2CCOCC2)cc1NC(=O)[C@@H]1CCCN1C(=O)c1cccs1	CCR6 antag 96
CCCCCN=C(N)N/N=C/c1c[nH]c2ccc(OC)cc12	APJ ag 35.0, CCR6 antag 54.5 | APJ ag conf inactive
C[C@@H]1CN([C@@H](C)CO)S(=O)(=O)c2ccc(Br)cc2O[C@H]1CN(C)C(=O)Nc1ccc2c(c1)OCO2	none (no result: APJ ag, CCR6 antag, APJ antag)
O=C(N/N=C\c1cn(-c2ccccc2)nc1-c1ccccc1)c1ccc(Br)o1	none
COc1ccc(OC)c2c1C(=O)c1ccccc1C2=O	none (no result: DAGLB inh, CXCR6 block, iPSC survival up)
COc1ccc(/C=N/Nc2cc(C)nc3ccc(Br)cc23)cc1	APJ ag 16.7 | APJ ag conf inactive
CCCCCCCCCCC[N+](C)(C)CC/C=C1/c2ccccc2Sc2ccc(Cl)cc21	none
Cc1ccc(S(=O)(=O)NCc2ccc(C(=O)N3CCN(c4ccc([N+](=O)[O-])cc4)CC3)cc2)cc1	APJ ag 19.0 | APJ ag conf inactive
Cc1ccc(-c2nn(-c3ccccc3)cc2/C=N/NC(=O)c2ccc(Br)o2)cc1	APJ ag 12.5 | APJ ag conf inactive
CCCCCCCCCC[N+](C)(C)CC/C=C1/c2ccccc2Sc2ccc(Cl)cc21	CXCR6 block 48.8
Cc1ccc(S(=O)(=O)CCC(=O)c2cccc([N+](=O)[O-])c2)cc1	CCR6 antag 58.6
COc1ccccc1C(=O)NCCC(=O)N(C)CC(=O)Nc1ccc(N2CCOCC2)cc1	none
CCC1(CC)Cc2ccccc2-c2nc(NN)[nH]c(=O)c21	CCR6 antag 50
Cc1cc(CNC[C@H]2O[C@@H](n3cnc4c(N)ncnc43)[C@H](O)[C@@H]2O)no1	none (no result: APJ ag, CCR6 antag, APJ antag)
CC(NC(=O)/C(C#N)=C/c1ccc(Cl)c([N+](=O)[O-])c1)c1ccccc1 (stereo not drawn)	CCR6 antag 93 (no result: DAGLB inh, CXCR6 block, iPSC survival up)
COc1ccc(N2C[C@H](CSC)[C@@H](CC(=O)Nc3ccc(Br)cc3)C2=O)cc1	none (no result: APJ ag, CCR6 antag, APJ antag)
CCOC(=O)N1CCN(S(=O)(=O)c2ccc(C(=O)Nc3nnc(CSC)o3)cc2)CC1	none
CN(C)CCNc1nc(-c2ccccc2F)c2sccc2n1	none (no result: DAGLB inh, APJ ag, CCR6 antag, APJ antag)
CSC1=NC(C)(C)C=C(/C=C/c2ccc(Cl)cc2Cl)N1	none
CC(=O)Nc1ccc(Nc2nc(-c3cc4ccccc4oc3=O)cs2)cc1	APJ ag 17.4 | APJ ag conf inactive
COc1ccccc1C(=O)Nc1nc(-c2ccc(S(=O)(=O)N3CCOCC3)cc2)cs1	APJ ag 44.6 | APJ ag conf inactive
COC(=O)c1cccc(Oc2cccc(Cl)n2)c1	none
CCCCCCc1cc2cc(C(=O)Nc3ccccc3)c(=O)oc2cc1O	APJ ag 11.3 | APJ ag conf 43.0
CNC(=S)N1CCN(c2nc3ccccc3s2)CC1	none
OCC1(Cc2ccccc2F)CCCN(Cc2c(F)ccc(F)c2F)C1 (stereo not drawn)	none
Cc1ccc2c(=O)c(CN3CCCCCC3)c(C)[nH]c2c1C	APJ ag 24.9 | APJ ag conf inactive
CCOc1ccc(C(=O)NC(=S)Nc2ccccc2N2CCC(C)CC2)cc1[N+](=O)[O-]	none
O=C1N(c2ccc(Cl)c(Cl)c2)CN(Cc2ccccc2)CN1n1cnnc1	none
O=C(NC1CCSC1=O)C1CCCCC1 (stereo not drawn)	none
CCn1c(C)nc2cc(-c3nnc(-c4c(-c5ccccc5)noc4C)o3)ccc21	APJ ag 17.1 | APJ ag conf inactive
O=C(NC(Cc1ccccc1)C(=O)N1CCN(S(=O)(=O)c2ccccc2F)CC1)c1ccccc1 (stereo not drawn)	APJ ag 26.1 | APJ ag conf inactive
COc1cc(N=C2C(=O)N3c4c(cccc42)C(C)=CC3(C)C)cc(OC)c1	CCR6 antag 61
CCc1nc2c(OCC(=O)N3CCOCC3)cccn2c1N(C=O)Cc1ccccc1	none (no result: DAGLB inh, APJ ag, CCR6 antag, APJ antag)
